Experimental findings from ChEMBL document CHEMBL5661979, “Pharmacological inhibition of BMK1 suppresses tumor growth through promyelocytic leukemia protein” (Cancer Cell, 2010) are described below.

Assay [1] concerns the target Cyclin-dependent kinase 10 (Homo sapiens, UniProt Q15131). Description: Inhibition of CDK10 in human HeLa cells lysate at 10 uM pre incubated for 15 mins followed by ATP acyl phosphate probe addition and measured after 10 mins by LC-MS/MS analysis relative to control. The format is subcellular. Conditions: time 25.0 min. In a few lines: (§1)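 KiNativ profiling in HeLa lysate (5 mg/mL total protein). Lysate incubated 15 min with inhibitor at 50, 10, 2, 0.8 or 0 μM. ATP or ADP acylphosphate probe then added (5 μM final) and reacted 10 min. Reaction stopped with urea and analysed by targeted MS, using up to four fragment ions per kinase peptide-probe conjugate. % inhibition taken against untreated lysate. Run in duplicate.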

Assay [2] concerns the target Serine/threonine-protein kinase 3/4 (Homo sapiens) (UniProt Q13043+Q13188). Description: Inhibition of MST1/2 in human HeLa cells lysate at 2 uM pre incubated for 15 mins followed by ATP acyl phosphate probe addition and measured after 10 mins by LC-MS/MS analysis relative to control. The format is subcellular. The settings on record: time 25.0 min.
The target of assay [3] is Epidermal growth factor receptor (Homo sapiens, UniProt P00533). Description: Inhibition of EGFR in human HeLa cells lysate at 50 uM pre incubated for 15 mins followed by ADP acyl phosphate probe addition and measured after 10 mins by LC-MS/MS analysis relative to control. Type of assay: subcellular. The settings on record: time 25.0 min.
The next assay has as its target SRSF protein kinase 1 (Homo sapiens, UniProt Q96SB4). Description: Inhibition of SRPK1 in human HeLa cells lysate at 2 uM pre incubated for 15 mins followed by ATP acyl phosphate probe addition and measured after 10 mins by LC-MS/MS analysis relative to control. Type of assay: subcellular. The settings on record: time 25.0 min.
In assay [4] the target is T1, Serine/threonine-protein kinase Chk1 (Homo sapiens) (UniProt O14757).
T1 sequence (whole entry): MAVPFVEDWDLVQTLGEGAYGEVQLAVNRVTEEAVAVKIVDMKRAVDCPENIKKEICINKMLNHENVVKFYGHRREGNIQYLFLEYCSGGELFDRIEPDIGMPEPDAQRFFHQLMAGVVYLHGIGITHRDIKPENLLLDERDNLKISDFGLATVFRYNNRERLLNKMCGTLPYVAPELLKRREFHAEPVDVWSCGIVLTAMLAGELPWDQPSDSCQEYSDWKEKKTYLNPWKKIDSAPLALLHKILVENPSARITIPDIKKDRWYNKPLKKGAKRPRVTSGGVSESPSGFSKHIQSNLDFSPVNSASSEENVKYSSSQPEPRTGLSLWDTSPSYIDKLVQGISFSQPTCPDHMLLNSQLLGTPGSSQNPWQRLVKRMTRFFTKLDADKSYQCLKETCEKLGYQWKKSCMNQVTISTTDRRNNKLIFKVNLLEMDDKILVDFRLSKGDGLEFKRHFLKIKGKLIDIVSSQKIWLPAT
Description: Inhibition of CHK1 K2 site in human HeLa cells lysate at 2 uM pre incubated for 15 mins followed by ATP acyl phosphate probe addition and measured after 10 mins by LC-MS/MS analysis relative to control. Type of assay: subcellular. Conditions: time 25.0 min. In a few lines: as §1

The target in assay [5] is Dual specificity mitogen-activated protein kinase kinase; MEK1/2 (Homo sapiens, UniProt P36507+Q02750). Description: Inhibition of MAP2K1/MAP2K2 in human HeLa cells lysate pre incubated for 15 mins followed by ADP acyl phosphate probe addition and measured after 10 mins by LC-MS/MS analysis. Type of assay: subcellular.
Assay [6] addresses Eukaryotic elongation factor 2 kinase (Homo sapiens) (UniProt O00418). Description: Inhibition of EEF2K in human HeLa cells lysate at 2 uM pre incubated for 15 mins followed by ATP acyl phosphate probe addition and measured after 10 mins by LC-MS/MS analysis relative to control. Conditions: time 25.0 min. Type of assay: subcellular.
For assay [7], the target named is Calcium/calmodulin-dependent protein kinase type 1D (Homo sapiens, UniProt Q8IU85). Description: Inhibition of CAMK1d in human HeLa cells lysate at 2 uM pre incubated for 15 mins followed by ATP acyl phosphate probe addition and measured after 10 mins by LC-MS/MS analysis relative to control. The format is subcellular. The settings on record: time 25.0 min. In a few lines: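 KiNativ-type profiling in HeLa lysate (5 mg/mL total protein). Lysate preincubated 15 min with inhibitor at 50, 10, 2, 0.8 or 0 μM, then ATP or ADP acylphosphate probe added (5 μM final) for 10 min. Reaction stopped with urea and analysed by targeted MS, using up to four fragment ions per kinase peptide-probe conjugate. % inhibition calculated against untreated lysate. Duplicate reactions.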
Calcium/calmodulin-dependent protein kinase type 1D, sequence (Q8IU85 whole entry, looked up, the tested form may be a part): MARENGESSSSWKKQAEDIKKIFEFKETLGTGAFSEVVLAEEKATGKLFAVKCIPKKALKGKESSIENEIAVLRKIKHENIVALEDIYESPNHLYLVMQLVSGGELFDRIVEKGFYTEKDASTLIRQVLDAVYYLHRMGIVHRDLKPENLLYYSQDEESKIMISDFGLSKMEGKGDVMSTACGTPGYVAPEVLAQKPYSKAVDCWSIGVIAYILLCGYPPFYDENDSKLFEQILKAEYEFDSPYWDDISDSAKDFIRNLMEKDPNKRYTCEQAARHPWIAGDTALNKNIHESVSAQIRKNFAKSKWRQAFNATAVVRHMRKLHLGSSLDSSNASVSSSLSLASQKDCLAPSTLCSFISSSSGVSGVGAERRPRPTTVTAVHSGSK

For assay [8], the target named is Mitogen-activated protein kinase 7 (Mus musculus) (UniProt Q9WVS8). Description: Inhibition of BMK1 in pml null mouse MEF cells assessed as increase in p21 protein expression at 5 uM incubated for 16 hrs by Western blot analysis. Type of assay: cell-based. In a few lines:
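Pml+/+ or Pml−/− MEFs treated ±5 μM inhibitor for 16 h. Lysates western blotted for p21, quantified by densitometry and normalized to GAPDH, relative to untreated Pml+/+ MEF set as 1. n = 3, ±SEM.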
(In general: In western blotting, separated proteins are transferred to a membrane and probed.)

Assay [9] has as its target Phosphatidylinositol 4-phosphate 3-kinase C2 domain-containing subunit beta (Homo sapiens, UniProt O00750). Description: Inhibition of PIK3C2B in human HeLa cells lysate at 2 uM pre incubated for 15 mins followed by ATP acyl phosphate probe addition and measured after 10 mins by LC-MS/MS analysis relative to control. The format is subcellular. Conditions: time 25.0 min.

The target of assay [10] is T2, Serine/threonine-protein kinase Sgk3 (Homo sapiens) (UniProt Q96BR1).
T2 sequence (whole entry): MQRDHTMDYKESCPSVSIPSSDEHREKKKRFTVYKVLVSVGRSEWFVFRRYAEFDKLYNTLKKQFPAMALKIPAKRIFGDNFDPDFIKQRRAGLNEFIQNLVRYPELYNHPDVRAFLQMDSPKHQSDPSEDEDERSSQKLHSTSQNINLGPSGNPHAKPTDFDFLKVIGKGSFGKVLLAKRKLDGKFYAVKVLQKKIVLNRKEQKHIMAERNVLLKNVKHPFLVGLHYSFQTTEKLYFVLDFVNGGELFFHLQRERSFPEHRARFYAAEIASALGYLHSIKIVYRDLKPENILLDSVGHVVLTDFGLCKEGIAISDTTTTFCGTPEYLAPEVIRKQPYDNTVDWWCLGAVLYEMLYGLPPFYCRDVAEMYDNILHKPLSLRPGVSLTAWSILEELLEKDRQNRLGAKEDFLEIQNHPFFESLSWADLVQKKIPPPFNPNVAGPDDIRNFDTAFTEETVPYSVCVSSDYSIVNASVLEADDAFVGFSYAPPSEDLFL
Description: Inhibition of SGK3 in human HeLa cells lysate at 10 uM pre incubated for 15 mins followed by ATP acyl phosphate probe addition and measured after 10 mins by LC-MS/MS analysis relative to control. Type of assay: subcellular. Conditions: time 25.0 min.

The target of assay [11] is Serine/threonine-protein kinase/endoribonuclease IRE1 (Homo sapiens, UniProt O75460). Description: Inhibition of IRE1 in human HeLa cells lysate at 10 uM pre incubated for 15 mins followed by ADP acyl phosphate probe addition and measured after 10 mins by LC-MS/MS analysis relative to control. Type of assay: subcellular. Conditions: time 25.0 min.
Assay [12] can be described thus: Inhibition of NEK6/7 in human HeLa cells lysate pre incubated for 15 mins followed by ATP acyl phosphate probe addition and measured after 10 mins by LC-MS/MS analysis. The format is subcellular.
Assay [13] concerns the target Ribosomal protein S6 kinase alpha-3 (Homo sapiens, UniProt P51812). Description: Inhibition of RSK2 domain 2 in human HeLa cells lysate at 2 uM pre incubated for 15 mins followed by ATP acyl phosphate probe addition and measured after 10 mins by LC-MS/MS analysis relative to control. The format is subcellular. The settings on record: time 25.0 min.

Molecules are shown by their SMILES. Calls of active or inactive are those of the source. No cut-off for these calls is given here.

Cyclin-dependent kinase 10, sequence (Q15131 whole entry, the tested form may be a part): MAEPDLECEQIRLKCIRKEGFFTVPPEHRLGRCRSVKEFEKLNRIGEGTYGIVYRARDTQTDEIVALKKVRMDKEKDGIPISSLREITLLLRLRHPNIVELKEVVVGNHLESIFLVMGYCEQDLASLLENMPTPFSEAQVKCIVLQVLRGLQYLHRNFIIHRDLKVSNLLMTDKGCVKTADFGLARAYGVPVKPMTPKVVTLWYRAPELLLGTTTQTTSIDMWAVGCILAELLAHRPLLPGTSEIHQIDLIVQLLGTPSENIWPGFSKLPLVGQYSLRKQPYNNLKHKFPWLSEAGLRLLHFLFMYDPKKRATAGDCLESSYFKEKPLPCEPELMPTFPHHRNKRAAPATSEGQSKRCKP
Mitogen-activated protein kinase 7 (Mus musculus), sequence (Q9WVS8 whole entry): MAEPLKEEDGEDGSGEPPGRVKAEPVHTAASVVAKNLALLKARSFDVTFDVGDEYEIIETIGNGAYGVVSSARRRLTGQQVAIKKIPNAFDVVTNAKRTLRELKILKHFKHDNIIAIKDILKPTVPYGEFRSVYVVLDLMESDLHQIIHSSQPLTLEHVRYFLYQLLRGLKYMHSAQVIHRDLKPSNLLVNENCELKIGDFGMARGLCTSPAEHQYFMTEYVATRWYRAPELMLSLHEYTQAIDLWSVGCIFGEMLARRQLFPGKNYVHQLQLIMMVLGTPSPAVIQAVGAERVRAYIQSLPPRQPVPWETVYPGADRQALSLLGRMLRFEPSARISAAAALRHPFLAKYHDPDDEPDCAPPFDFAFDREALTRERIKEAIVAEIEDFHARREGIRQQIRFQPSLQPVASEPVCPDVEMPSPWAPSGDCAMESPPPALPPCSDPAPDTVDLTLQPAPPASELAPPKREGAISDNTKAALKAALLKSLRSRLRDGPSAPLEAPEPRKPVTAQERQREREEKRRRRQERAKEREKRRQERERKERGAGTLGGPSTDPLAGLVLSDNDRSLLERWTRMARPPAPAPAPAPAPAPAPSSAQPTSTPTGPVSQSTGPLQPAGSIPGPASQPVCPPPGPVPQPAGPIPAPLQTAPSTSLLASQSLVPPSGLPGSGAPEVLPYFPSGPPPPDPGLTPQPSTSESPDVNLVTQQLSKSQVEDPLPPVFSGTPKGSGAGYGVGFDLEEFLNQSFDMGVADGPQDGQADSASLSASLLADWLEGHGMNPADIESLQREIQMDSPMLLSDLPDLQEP
Phosphatidylinositol 4-phosphate 3-kinase C2 domain-containing subunit beta, sequence (O00750 whole entry, the tested form may be a part): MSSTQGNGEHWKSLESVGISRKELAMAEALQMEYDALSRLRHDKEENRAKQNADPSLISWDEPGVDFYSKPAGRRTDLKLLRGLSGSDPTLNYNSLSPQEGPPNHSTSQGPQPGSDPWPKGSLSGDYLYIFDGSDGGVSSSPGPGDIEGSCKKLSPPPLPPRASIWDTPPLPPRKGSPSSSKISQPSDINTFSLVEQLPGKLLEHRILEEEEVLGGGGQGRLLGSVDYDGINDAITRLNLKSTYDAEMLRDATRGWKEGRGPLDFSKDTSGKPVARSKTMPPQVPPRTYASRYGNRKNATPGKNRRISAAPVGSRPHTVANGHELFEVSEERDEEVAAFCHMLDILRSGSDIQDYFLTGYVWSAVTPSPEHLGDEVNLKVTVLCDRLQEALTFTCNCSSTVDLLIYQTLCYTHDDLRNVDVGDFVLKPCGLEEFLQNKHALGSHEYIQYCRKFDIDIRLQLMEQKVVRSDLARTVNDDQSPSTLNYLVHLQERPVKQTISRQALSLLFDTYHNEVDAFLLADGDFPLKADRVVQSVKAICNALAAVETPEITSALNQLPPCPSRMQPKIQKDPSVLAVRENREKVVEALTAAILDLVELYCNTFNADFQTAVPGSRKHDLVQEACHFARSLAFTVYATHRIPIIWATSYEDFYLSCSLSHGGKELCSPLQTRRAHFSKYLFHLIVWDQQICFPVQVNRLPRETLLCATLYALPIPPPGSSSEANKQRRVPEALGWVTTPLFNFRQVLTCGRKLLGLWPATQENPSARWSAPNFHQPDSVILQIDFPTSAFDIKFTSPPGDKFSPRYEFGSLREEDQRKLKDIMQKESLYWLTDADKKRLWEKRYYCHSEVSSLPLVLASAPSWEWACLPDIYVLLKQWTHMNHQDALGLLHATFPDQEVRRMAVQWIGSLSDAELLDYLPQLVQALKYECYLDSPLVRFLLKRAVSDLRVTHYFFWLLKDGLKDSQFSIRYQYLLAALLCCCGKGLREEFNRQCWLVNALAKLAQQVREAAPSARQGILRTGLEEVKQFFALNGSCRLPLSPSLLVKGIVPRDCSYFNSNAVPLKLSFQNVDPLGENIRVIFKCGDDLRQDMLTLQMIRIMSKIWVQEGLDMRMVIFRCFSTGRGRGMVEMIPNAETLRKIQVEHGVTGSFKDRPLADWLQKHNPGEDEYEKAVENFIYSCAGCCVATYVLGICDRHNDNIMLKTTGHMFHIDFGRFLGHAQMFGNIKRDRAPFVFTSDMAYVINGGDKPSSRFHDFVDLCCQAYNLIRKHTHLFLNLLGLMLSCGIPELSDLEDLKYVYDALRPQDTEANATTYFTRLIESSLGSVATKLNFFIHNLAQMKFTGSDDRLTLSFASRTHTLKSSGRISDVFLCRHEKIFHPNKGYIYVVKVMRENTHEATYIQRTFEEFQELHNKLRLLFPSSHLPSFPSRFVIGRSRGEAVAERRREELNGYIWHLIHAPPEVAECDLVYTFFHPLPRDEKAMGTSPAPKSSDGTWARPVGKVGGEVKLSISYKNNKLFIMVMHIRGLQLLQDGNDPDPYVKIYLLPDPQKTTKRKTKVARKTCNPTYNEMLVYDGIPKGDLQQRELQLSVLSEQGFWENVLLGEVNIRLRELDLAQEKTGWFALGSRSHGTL
Ribosomal protein S6 kinase alpha-3, sequence (P51812 whole entry, the tested form may be a part): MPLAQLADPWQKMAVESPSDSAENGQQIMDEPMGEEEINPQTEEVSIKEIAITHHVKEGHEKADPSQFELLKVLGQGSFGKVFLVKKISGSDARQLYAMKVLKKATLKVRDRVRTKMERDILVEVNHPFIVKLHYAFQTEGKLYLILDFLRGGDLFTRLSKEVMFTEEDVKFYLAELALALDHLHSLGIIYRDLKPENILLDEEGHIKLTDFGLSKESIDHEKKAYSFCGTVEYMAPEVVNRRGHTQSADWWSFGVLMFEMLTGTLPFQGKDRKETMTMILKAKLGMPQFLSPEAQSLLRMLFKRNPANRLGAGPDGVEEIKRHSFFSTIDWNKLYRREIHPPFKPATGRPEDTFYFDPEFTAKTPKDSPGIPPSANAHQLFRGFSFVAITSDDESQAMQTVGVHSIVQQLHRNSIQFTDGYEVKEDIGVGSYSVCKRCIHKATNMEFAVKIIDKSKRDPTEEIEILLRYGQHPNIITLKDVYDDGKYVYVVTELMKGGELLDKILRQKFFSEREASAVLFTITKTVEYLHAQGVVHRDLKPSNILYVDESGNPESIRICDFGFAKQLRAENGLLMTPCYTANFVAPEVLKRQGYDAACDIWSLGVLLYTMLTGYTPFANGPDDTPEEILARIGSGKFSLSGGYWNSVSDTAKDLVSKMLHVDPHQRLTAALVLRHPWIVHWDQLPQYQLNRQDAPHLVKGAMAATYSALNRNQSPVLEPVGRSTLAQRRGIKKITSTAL
SRSF protein kinase 1, sequence (Q96SB4 whole entry): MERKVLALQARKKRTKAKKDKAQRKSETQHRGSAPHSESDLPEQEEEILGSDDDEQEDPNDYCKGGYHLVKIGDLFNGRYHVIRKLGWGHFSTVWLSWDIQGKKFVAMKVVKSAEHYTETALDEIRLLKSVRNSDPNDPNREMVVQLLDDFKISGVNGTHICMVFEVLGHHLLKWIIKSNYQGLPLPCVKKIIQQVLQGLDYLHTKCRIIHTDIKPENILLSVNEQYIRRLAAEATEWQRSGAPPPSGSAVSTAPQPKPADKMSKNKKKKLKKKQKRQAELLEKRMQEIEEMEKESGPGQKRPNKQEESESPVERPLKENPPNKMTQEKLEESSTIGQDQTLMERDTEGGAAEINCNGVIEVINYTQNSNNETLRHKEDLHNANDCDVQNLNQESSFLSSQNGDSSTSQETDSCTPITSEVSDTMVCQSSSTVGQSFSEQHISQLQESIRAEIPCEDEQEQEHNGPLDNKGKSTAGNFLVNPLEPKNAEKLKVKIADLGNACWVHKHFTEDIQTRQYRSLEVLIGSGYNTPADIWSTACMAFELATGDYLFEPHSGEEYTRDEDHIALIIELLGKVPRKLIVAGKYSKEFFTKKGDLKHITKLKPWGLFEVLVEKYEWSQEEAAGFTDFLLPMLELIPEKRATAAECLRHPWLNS

For orientation: inhibition means the change of the read-out against control, counted positive when it falls. Usually IC50 stands for the midpoint of a concentration-inhibition curve. Low readings indicate higher potency, high ones lower potency. Consider `CCOc1cc(N2CCC(O)CC2)ccc1Nc1ncc2c(n1)N(C)c1ccccc1C(=O)N2C`, for which the inhibition was -3.2% in assay [1]; -9% in [2]; 5.9% in assay [3]; -2% at SRSF protein kinase 1; -2% in assay [4]; 1.5% in assay [6]. In addition, the inhibition was 4.4% in assay [7]; 26.1% in [9]; 4.4% in [10]; 15.6% in assay [11]; -9.6% in [13]. In addition, the IC50 in assay [5] and in assay [12] was more than 50 µM in each case. The inhibition result in assay [8] is “inactive”.
